Drawing on BindingDB's records for doi:10.1021/jm800789h (National Cancer Institute-Frederick, 2009), this text covers IC50 and Kd for 13 molecules.

*1 amine or outer side, *2 acyl side, *3 side chain or, on linkers, in order; H or OH if unused. Where a SMILES comes first, the peptide text is derived from it. [ ]: non-standard residue; d: D form. The star is where a group is joined. X2 = O=C(c1cc(N=C=S)ccc1-c1c2ccc(=O)cc-2oc2cc(O)ccc12)*; Achc(cis-1,4) = O=C([C@H]1CC[C@@H](N[*:1])CC1)[*:2]; Achc(trans-4) = O=C([C@H]1CC[C@H](N[*:1])CC1)[*:2]; Azetidine3carboxylic = O=C(C1CN([*:1])C1)[*:2]; Phac(3-amino) = O=C(Cc1cccc(N[*:1])c1)[*:2]; X3 = C=CCCN([C@@H](CC(C)C)C(=O)[*:2])[*:1]; pY = N[C@@H](Cc1ccc(OP(=O)(O)O)cc1)C(=O)O; X1 = O=C(C1CN([*:3])CCN1[*:1])[*:2]; Trx = NC[C@H]1CC[C@H](C(=O)O)CC1; X6 = O=C([C@H](O)CCN[*:1])[*:2]; X4 = O=C(CC(O)CN[*:1])[*:2]; 4Amb = NCc1ccc(C(=O)O)cc1; 4Abz = Nc1ccc(C(=O)O)cc1; NH(but-3-enyl) = C=CCCN*; Inp = O=C(O)C1CCNCC1

One may read the IC50 as the midpoint of a concentration-inhibition curve. What is called Kd is the equilibrium constant for the complex coming apart. Higher therefore signals weaker binding.

The first test has as its target T1, SHC-transforming protein 1 (Homo sapiens, UniProt P29353).
T1 sequence (P29353 whole entry): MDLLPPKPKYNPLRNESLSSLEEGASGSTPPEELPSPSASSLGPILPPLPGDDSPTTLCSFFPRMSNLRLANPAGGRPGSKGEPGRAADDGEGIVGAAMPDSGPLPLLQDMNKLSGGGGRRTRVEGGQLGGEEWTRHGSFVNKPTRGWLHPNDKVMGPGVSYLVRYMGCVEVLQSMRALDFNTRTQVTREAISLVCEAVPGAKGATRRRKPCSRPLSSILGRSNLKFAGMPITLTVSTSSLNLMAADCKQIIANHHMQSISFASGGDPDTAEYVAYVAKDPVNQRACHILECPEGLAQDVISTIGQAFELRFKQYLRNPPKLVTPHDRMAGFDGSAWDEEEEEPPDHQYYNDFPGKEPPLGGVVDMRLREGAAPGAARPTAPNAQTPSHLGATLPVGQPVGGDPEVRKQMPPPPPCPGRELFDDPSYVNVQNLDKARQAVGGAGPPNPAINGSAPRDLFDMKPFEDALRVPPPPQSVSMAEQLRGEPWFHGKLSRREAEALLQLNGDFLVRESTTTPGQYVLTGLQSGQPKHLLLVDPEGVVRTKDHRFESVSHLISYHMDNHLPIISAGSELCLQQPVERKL
Nature of the test: Displacement of FITC-tagged NH-(CH2)4-CO-phospho-tyrosine-glutamine-glycine-leucine-serine-amide from Shc Src homology 2 domain by fluorescence anisotropy competition assay. The method, boiled down: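 Competition: preformed complex of 2 μM Shc SH2 protein with 10 nM FITC-labelled reference peptide in HEPES/NaCl pH 7.5 buffer, 10% DMSO; unlabelled peptides serially diluted from 500 μM. Anisotropy read at 485/535 nm. Fractional binding fitted with an order-3 spline with three knots; IC50 taken where the spline reaches one half.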
On the technique in general: Fluorescence polarisation rises when a labelled molecule tumbles more slowly, as on binding a larger partner.
In the case of `C=CCCNC(=O)[C@H](CC(C)C)N(CCC=C)C(=O)CNC(=O)[C@H](CCC(N)=O)NC(=O)[C@H](Cc1ccc(OP(=O)(O)O)cc1)NC(C)=O` [4-((2S,5S,11S)-2-acetamido-5-(3-amino-3-oxopropyl)-10-(but-3-enyl)-11-isobutyl-3,6,9,12-tetraoxo-4,7,10,13-tetraazaheptadec-16-enyl)phenyl dihydrogen phosphate], the IC50 was 84 µM.
On the same count and under the same terms, the same measure for `C=CCCNC(=O)[C@H](CO)NC(=O)[C@H](CC(C)C)N(CCC=C)C(=O)CNC(=O)[C@H](CCC(N)=O)NC(=O)[C@H](Cc1ccc(OP(=O)(O)O)cc1)NC(C)=O` [4-((2S,5S,11S,14S)-2-acetamido-5-(3-amino-3-oxopropyl)-10-(but-3-enyl)-14-(hydroxymethyl)-11-isobutyl-3,6,9,12,15-pentaoxo-4,7,10,13,16-pentaazaicos-19-enyl)phenyl dihydrogen phosphate] (Ac-[pY]QG[X3]S-{NH(but-3-enyl)}): 89 µM.

For a further test, the target named is T1, SHC-transforming protein 1. Nature of the test: Binding affinity to Shc Src homology 2 domain by fluorescence anisotropy. A digest of the protocol:
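Direct binding: 5 nM N-terminal fluorescein-labelled peptide in 10 mM HEPES, 150 mM NaCl pH 7.5 with 10% (v/v) DMSO; Shc SH2 protein serially diluted from 100 μM. Excitation 485 nm, parallel and perpendicular emission at 535 nm. Kd from fitting anisotropy versus protein concentration to a single-site binding model.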
`CC(C)C[C@H](NC(=O)CNC(=O)[C@H](CCC(N)=O)NC(=O)[C@H](Cc1ccc(OP(=O)(O)O)cc1)NC(=O)C1CN(C(=O)c2cc(N=C=S)ccc2-c2c3ccc(=O)cc-3oc3cc(O)ccc23)C1)C(=O)N[C@@H](CO)C(N)=O` [4-((2S,5S,11S,14S)-1-amino-11-(3-amino-3-oxopropyl)-14-(1-(2-(6-hydroxy-3-oxo-3H-xanthen-9-yl)-5-isothiocyanatobenzoyl)azetidine-3-carboxamido)-2-(hydroxymethyl)-5-isobutyl-1,4,7,10,13-pentaoxo-3,6,9,12-tetraazapentadecan-15-yl)phenyl dihydrogen phosphate] (X2-[Azetidine3carboxylic][pY]QGLS-NH2) had a Kd of 5.3 µM.
Same read-out and setting: the same measure for `CC(C)C[C@H](NC(=O)CNC(=O)[C@H](CCC(N)=O)NC(=O)[C@H](Cc1ccc(OP(=O)(O)O)cc1)NC(=O)C1CCN(C(=O)c2cc(N=C=S)ccc2-c2c3ccc(=O)cc-3oc3cc(O)ccc23)CC1)C(=O)N[C@@H](CO)C(N)=O` [4-((2S,5S,11S,14S)-1-amino-11-(3-amino-3-oxopropyl)-14-(1-(2-(6-hydroxy-3-oxo-3H-xanthen-9-yl)-5-isothiocyanatobenzoyl)piperidine-4-carboxamido)-2-(hydroxymethyl)-5-isobutyl-1,4,7,10,13-pentaoxo-3,6,9,12-tetraazapentadecan-15-yl)phenyl dihydrogen phosphate] ({X2-Inp}-[pY]QGLS-NH2): 14.2 µM.
For the molecule `CC(C)C[C@H](NC(=O)CNC(=O)[C@H](CCC(N)=O)NC(=O)[C@H](Cc1ccc(OP(=O)(O)O)cc1)NC(=O)Cc1cccc(NC(=O)c2cc(N=C=S)ccc2-c2c3ccc(=O)cc-3oc3cc(O)ccc23)c1)C(=O)N[C@@H](CO)C(N)=O` [4-((2S,5S,11S,14S)-1-amino-11-(3-amino-3-oxopropyl)-14-(2-(3-(2-(6-hydroxy-3-oxo-3H-xanthen-9-yl)-5-isothiocyanatobenzamido)phenyl)acetamido)-2-(hydroxymethyl)-5-isobutyl-1,4,7,10,13-pentaoxo-3,6,9,12-tetraazapentadecan-15-yl)phenyl dihydrogen phosphate] (X2-[Phac(3-amino)][pY]QGLS-NH2), the Kd is 0.77 µM.
The same measure, in the same setting: the same measure for `CC(C)C[C@H](NC(=O)CNC(=O)[C@H](CCC(N)=O)NC(=O)[C@H](Cc1ccc(OP(=O)(O)O)cc1)NC(=O)CC(O)CNC(=O)c1cc(N=C=S)ccc1-c1c2ccc(=O)cc-2oc2cc(O)ccc12)C(=O)N[C@@H](CO)C(N)=O` (stereo partly drawn) [4-((2S,5S,11S,14S)-1-amino-11-(3-amino-3-oxopropyl)-14-(3-hydroxy-4-(2-(6-hydroxy-3-oxo-3H-xanthen-9-yl)-5-isothiocyanatobenzamido)butanamido)-2-(hydroxymethyl)-5-isobutyl-1,4,7,10,13-pentaoxo-3,6,9,12-tetraazapentadecan-15-yl)phenyl dihydrogen phosphate] (X2-[X4][pY]QGLS-NH2): 8.6 µM; for `CC(C)C[C@H](NC(=O)CNC(=O)[C@H](CCC(N)=O)NC(=O)[C@H](Cc1ccc(OP(=O)(O)O)cc1)NC(=O)c1ccc(NC(=O)c2cc(N=C=S)ccc2-c2c3ccc(=O)cc-3oc3cc(O)ccc23)cc1)C(=O)N[C@@H](CO)C(N)=O` [4-((2S,5S,11S,14S)-1-amino-11-(3-amino-3-oxopropyl)-14-(4-(2-(6-hydroxy-3-oxo-3H-xanthen-9-yl)-5-isothiocyanatobenzamido)benzamido)-2-(hydroxymethyl)-5-isobutyl-1,4,7,10,13-pentaoxo-3,6,9,12-tetraazapentadecan-15-yl)phenyl dihydrogen phosphate] ({X2-4Abz}-[pY]QGLS-NH2): 23.9 µM.
Same read-out and setting: with `CC(C)C[C@H](NC(=O)CNC(=O)[C@H](CCC(N)=O)NC(=O)[C@H](Cc1ccc(OP(=O)(O)O)cc1)NC(=O)C1CN(C(=O)c2cc(N=C=S)ccc2-c2c3ccc(=O)cc-3oc3cc(O)ccc23)CCN1)C(=O)N[C@@H](CO)C(N)=O` (stereo partly drawn) [4-((2S,5S,11S,14S)-1-amino-11-(3-amino-3-oxopropyl)-14-(4-(2-(6-hydroxy-3-oxo-3H-xanthen-9-yl)-5-isothiocyanatobenzoyl)piperazine-2-carboxamido)-2-(hydroxymethyl)-5-isobutyl-1,4,7,10,13-pentaoxo-3,6,9,12-tetraazapentadecan-15-yl)phenyl dihydrogen phosphate] (H-[X1](X2)[pY]QGLS-NH2) the figure was 9.5 µM; with `CC(C)C[C@H](NC(=O)CNC(=O)[C@H](CCC(N)=O)NC(=O)[C@H](Cc1ccc(OP(=O)(O)O)cc1)NC(=O)c1ccc(CNC(=O)c2cc(N=C=S)ccc2-c2c3ccc(=O)cc-3oc3cc(O)ccc23)cc1)C(=O)N[C@@H](CO)C(N)=O` [4-((2S,5S,11S,14S)-1-amino-11-(3-amino-3-oxopropyl)-14-(4-((2-(6-hydroxy-3-oxo-3H-xanthen-9-yl)-5-isothiocyanatobenzamido)methyl)benzamido)-2-(hydroxymethyl)-5-isobutyl-1,4,7,10,13-pentaoxo-3,6,9,12-tetraazapentadecan-15-yl)phenyl dihydrogen phosphate] ({X2-4Amb}-[pY]QGLS-NH2), 12.3 µM; with `CC(C)C[C@H](NC(=O)CNC(=O)[C@H](CCC(N)=O)NC(=O)[C@H](Cc1ccc(OP(=O)(O)O)cc1)NC(=O)[C@H](O)CCNC(=O)c1cc(N=C=S)ccc1-c1c2ccc(=O)cc-2oc2cc(O)ccc12)C(=O)N[C@@H](CO)C(N)=O` [4-((2S,5S,11S,14S)-1-amino-11-(3-amino-3-oxopropyl)-14-((R)-2-hydroxy-4-(2-(6-hydroxy-3-oxo-3H-xanthen-9-yl)-5-isothiocyanatobenzamido)butanamido)-2-(hydroxymethyl)-5-isobutyl-1,4,7,10,13-pentaoxo-3,6,9,12-tetraazapentadecan-15-yl)phenyl dihydrogen phosphate] (X2-[X6][pY]QGLS-NH2), 9 µM.
Regarding `CC(C)C[C@H](NC(=O)CNC(=O)[C@H](CCC(N)=O)NC(=O)[C@H](Cc1ccc(OP(=O)(O)O)cc1)NC(=O)[C@H]1CC[C@@H](NC(=O)c2cc(N=C=S)ccc2-c2c3ccc(=O)cc-3oc3cc(O)ccc23)CC1)C(=O)N[C@@H](CO)C(N)=O` [cis-4-((2S,5S,11S,14S)-1-amino-11-(3-amino-3-oxopropyl)-14-(4-(2-(6-hydroxy-3-oxo-3H-xanthen-9-yl)-5-isothiocyanatobenzamido)cyclohexanecarboxamido)-2-(hydroxymethyl)-5-isobutyl-1,4,7,10,13-pentaoxo-3,6,9,12-tetraazapentadecan-15-yl)phenyl dihydrogen phosphate] (X2-[Achc(cis-1,4)][pY]QGLS-NH2), the affinity, expressed as Kd, was 0.5 µM.
As to `CC(C)C[C@H](NC(=O)CNC(=O)[C@H](CCC(N)=O)NC(=O)[C@H](Cc1ccc(OP(=O)(O)O)cc1)NC(=O)[C@H]1CC[C@H](NC(=O)c2cc(N=C=S)ccc2-c2c3ccc(=O)cc-3oc3cc(O)ccc23)CC1)C(=O)N[C@@H](CO)C(N)=O` [trans-4-((2S,5S,11S,14S)-1-amino-11-(3-amino-3-oxopropyl)-14-(4-(2-(6-hydroxy-3-oxo-3H-xanthen-9-yl)-5-isothiocyanatobenzamido)cyclohexanecarboxamido)-2-(hydroxymethyl)-5-isobutyl-1,4,7,10,13-pentaoxo-3,6,9,12-tetraazapentadecan-15-yl)phenyl dihydrogen phosphate] (X2-[Achc(trans-4)][pY]QGLS-NH2), the Kd was determined as 25.4 µM.
Still for that read-out and setting: the same measure for `CC(C)C[C@H](NC(=O)CNC(=O)[C@H](CCC(N)=O)NC(=O)[C@H](Cc1ccc(OP(=O)(O)O)cc1)NC(=O)[C@H]1CC[C@H](CNC(=O)c2cc(N=C=S)ccc2-c2c3ccc(=O)cc-3oc3cc(O)ccc23)CC1)C(=O)N[C@@H](CO)C(N)=O` [trans-4-((2S,5S,11S,14S)-1-amino-11-(3-amino-3-oxopropyl)-14-(4-((2-(6-hydroxy-3-oxo-3H-xanthen-9-yl)-5-isothiocyanatobenzamido)methyl)cyclohexanecarboxamido)-2-(hydroxymethyl)-5-isobutyl-1,4,7,10,13-pentaoxo-3,6,9,12-tetraazapentadecan-15-yl)phenyl dihydrogen phosphate] ({X2-Trx}-[pY]QGLS-NH2): 18 µM.
